Experimental data reported in ChEMBL document CHEMBL5661979, “Pharmacological inhibition of BMK1 suppresses tumor growth through promyelocytic leukemia protein” (Cancer Cell, 2010).
The source made the active and inactive calls. The calls are words filed in the database; no cut-off is given here.

Assays:
[1] = molecular target: Mitogen-activated protein kinase 7 (Mus musculus) (UniProt Q9WVS8); experiment: Inhibition of BMK1 in mouse MEF cells transfected with PML2D S403D/T409D mutant assessed as increase in p21 protein expression at 5 uM incubated for 16 hrs by Western blot analysis; assay type: cell-based
In short: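 Pml−/− MEFs infected with Ad-EV, Ad-PML or Ad-PML2D. Three days later treated ±5 μM inhibitor for 16 h. p21 western blot quantified by densitometry and normalized to GAPDH, relative to untreated Ad-EV-infected Pml−/− cells set as 1. n = 3, ±SEM.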

[2] = molecular target: Mitogen-activated protein kinase 14 (Homo sapiens, UniProt Q16539); experiment: Inhibition of p38a in human HeLa cells lysate at 10 uM pre incubated for 15 mins followed by ATP acyl phosphate probe addition and measured after 10 mins by LC-MS/MS analysis relative to control; assay type: subcellular; conditions: time 25.0 min
[3] = molecular target: Tyrosine-protein kinase JAK1 (Homo sapiens, UniProt P23458); experiment: Inhibition of JAK1 domain 2 in human HeLa cells lysate pre incubated for 15 mins followed by ADP acyl phosphate probe addition and measured after 10 mins by LC-MS/MS analysis; assay type: subcellular
[4] = molecular target: T1, Non-receptor tyrosine-protein kinase TNK1 (Homo sapiens) (UniProt Q13470); experiment: Inhibition of TNK1 in human HeLa cells lysate at 50 uM pre incubated for 15 mins followed by ADP acyl phosphate probe addition and measured after 10 mins by LC-MS/MS analysis relative to control; assay type: subcellular; conditions: time 25.0 min
T1 sequence (whole entry): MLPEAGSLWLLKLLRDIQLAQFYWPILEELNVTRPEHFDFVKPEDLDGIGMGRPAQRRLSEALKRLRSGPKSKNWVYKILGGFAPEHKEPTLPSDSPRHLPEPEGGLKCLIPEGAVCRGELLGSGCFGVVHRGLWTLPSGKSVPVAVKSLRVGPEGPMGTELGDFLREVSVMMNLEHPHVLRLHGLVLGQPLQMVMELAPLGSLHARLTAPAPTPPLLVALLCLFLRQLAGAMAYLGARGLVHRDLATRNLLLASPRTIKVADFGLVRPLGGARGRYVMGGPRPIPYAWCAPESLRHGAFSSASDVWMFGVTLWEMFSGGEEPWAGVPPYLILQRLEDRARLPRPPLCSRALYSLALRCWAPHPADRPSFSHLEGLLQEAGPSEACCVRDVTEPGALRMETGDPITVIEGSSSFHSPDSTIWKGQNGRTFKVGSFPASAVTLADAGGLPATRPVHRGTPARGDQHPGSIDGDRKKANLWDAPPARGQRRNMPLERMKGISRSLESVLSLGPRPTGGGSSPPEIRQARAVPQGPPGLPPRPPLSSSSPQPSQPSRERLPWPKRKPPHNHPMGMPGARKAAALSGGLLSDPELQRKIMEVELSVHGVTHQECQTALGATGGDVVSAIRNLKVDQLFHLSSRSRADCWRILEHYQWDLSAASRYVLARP

[5] = molecular target: Ribosomal protein S6 kinase alpha-1 (Homo sapiens, UniProt Q15418); experiment: Inhibition of C-terminal RPS6KA1 kinase domain (unknown origin) assessed as remaining activity at 10 uM by ATP-competition binding assay relative to control
[6] = molecular target: Ribosomal protein S6 kinase beta-1 (Homo sapiens, UniProt P23443); experiment: Inhibition of P70S6K in human HeLa cells lysate at 50 uM pre incubated for 15 mins followed by ATP acyl phosphate probe addition and measured after 10 mins by LC-MS/MS analysis relative to control; assay type: subcellular; conditions: time 25.0 min
[7] = tested on: A549; experiment: Antitumor activity against human A549 cells xenografted in NOD/SCID mouse assessed as reduction in BMK activation at 50 mg/kg, ip administered twice a day for 2 days by Western blot analysis; assay type: functional, organism-based; conditions: time 2.0 day
In short: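 A549 cells (1×10^6, in DMEM) were injected s.c. into the right flank of 6-week-old Nod/Scid mice. On day 21, mice received 50 mg/kg twice daily or carrier; 2 per group. After 2 days, tumors were homogenized in E1A buffer. Western blot read BMK1 activation (mobility shift) and p21, quantified by densitometry normalized to GAPDH.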

[8] = molecular target: Serine/threonine-protein kinase tousled-like 2 (Homo sapiens, UniProt Q86UE8); experiment: Inhibition of TLK2 in human HeLa cells lysate pre incubated for 15 mins followed by ADP acyl phosphate probe addition and measured after 10 mins by LC-MS/MS analysis; assay type: subcellular
[9] = molecular target: Serine/threonine-protein kinase 3/4 (Homo sapiens, UniProt Q13043+Q13188); experiment: Inhibition of MST1/2 in human HeLa cells lysate pre incubated for 15 mins followed by ADP acyl phosphate probe addition and measured after 10 mins by LC-MS/MS analysis; assay type: subcellular
[10] = molecular target: Serine/threonine-protein kinase Nek7 (Homo sapiens, UniProt Q8TDX7); experiment: Inhibition of NEK7 in human HeLa cells lysate pre incubated for 15 mins followed by ADP acyl phosphate probe addition and measured after 10 mins by LC-MS/MS analysis; assay type: subcellular
[11] = molecular target: T2, Mitogen-activated protein kinase kinase kinase kinase 2 (Homo sapiens) (UniProt Q12851); experiment: Inhibition of GCK in human HeLa cells lysate at 50 uM pre incubated for 15 mins followed by ADP acyl phosphate probe addition and measured after 10 mins by LC-MS/MS analysis relative to control; assay type: subcellular; conditions: time 25.0 min
T2 sequence (whole entry): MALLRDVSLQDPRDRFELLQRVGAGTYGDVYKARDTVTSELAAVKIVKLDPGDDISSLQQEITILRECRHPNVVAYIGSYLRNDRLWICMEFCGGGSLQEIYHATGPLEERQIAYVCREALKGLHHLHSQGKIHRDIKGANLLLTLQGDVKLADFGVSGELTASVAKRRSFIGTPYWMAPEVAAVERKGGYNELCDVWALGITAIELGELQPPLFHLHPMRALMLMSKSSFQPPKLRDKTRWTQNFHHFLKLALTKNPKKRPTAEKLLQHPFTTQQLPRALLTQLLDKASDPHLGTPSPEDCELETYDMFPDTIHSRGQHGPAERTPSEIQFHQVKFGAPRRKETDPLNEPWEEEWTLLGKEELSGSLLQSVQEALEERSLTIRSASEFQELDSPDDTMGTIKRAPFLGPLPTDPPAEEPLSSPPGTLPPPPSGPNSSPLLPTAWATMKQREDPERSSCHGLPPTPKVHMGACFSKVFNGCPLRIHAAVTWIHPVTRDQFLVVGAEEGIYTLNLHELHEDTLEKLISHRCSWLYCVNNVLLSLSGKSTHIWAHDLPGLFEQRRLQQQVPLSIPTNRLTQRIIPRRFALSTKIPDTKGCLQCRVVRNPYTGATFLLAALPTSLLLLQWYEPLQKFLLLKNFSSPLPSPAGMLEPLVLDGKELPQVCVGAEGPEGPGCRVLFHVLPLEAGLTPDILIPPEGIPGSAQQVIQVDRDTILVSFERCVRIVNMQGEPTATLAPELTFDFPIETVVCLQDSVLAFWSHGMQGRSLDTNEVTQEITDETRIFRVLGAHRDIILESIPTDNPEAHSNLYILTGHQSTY

Chain of Ribosomal protein S6 kinase beta-1 (P23443 whole entry, looked up): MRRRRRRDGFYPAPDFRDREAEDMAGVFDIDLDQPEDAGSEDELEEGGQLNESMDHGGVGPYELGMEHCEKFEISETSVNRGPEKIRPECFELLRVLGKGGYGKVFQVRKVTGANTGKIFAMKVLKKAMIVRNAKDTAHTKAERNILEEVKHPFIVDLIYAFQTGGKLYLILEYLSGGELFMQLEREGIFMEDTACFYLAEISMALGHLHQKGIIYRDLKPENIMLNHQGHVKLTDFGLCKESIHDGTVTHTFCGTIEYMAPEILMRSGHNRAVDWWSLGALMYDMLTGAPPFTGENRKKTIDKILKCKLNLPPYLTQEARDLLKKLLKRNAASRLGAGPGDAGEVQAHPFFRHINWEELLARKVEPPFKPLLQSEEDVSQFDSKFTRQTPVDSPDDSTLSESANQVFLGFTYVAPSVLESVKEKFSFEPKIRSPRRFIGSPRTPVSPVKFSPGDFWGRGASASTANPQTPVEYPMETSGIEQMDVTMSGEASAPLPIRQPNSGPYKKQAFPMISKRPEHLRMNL
Chain of Mitogen-activated protein kinase 14 (Q16539 whole entry, the tested form may be a part): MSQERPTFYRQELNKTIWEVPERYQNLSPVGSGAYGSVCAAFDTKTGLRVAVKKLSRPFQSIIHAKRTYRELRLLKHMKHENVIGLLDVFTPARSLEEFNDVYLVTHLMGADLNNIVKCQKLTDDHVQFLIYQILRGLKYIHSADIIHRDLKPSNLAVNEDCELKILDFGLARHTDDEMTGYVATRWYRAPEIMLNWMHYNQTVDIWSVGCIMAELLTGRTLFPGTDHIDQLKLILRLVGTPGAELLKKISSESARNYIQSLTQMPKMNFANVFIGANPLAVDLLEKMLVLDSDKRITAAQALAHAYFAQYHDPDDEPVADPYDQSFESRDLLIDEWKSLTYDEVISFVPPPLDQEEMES
Chain of Serine/threonine-protein kinase tousled-like 2 (Q86UE8 whole entry): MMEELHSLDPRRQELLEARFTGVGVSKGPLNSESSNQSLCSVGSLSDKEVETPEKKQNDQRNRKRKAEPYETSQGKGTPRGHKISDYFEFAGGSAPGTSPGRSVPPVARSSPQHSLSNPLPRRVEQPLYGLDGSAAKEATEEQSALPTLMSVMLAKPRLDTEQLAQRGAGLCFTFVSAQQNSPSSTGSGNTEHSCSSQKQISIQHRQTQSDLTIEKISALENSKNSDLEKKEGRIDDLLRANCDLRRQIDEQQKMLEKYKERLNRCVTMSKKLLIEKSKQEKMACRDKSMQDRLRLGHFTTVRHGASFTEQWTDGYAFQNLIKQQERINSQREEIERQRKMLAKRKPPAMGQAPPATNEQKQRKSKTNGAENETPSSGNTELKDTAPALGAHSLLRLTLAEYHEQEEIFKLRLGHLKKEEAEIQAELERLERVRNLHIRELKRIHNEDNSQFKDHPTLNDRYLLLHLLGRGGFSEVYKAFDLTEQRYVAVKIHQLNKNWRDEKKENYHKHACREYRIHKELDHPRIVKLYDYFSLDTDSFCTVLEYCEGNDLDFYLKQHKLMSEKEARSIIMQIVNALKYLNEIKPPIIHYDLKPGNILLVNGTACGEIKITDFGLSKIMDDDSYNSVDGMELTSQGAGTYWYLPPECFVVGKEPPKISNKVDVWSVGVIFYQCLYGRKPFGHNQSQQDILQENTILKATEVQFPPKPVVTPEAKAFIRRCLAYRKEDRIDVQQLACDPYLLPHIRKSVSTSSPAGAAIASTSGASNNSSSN
Chain of Tyrosine-protein kinase JAK1 (P23458 whole entry, the tested form may be a part): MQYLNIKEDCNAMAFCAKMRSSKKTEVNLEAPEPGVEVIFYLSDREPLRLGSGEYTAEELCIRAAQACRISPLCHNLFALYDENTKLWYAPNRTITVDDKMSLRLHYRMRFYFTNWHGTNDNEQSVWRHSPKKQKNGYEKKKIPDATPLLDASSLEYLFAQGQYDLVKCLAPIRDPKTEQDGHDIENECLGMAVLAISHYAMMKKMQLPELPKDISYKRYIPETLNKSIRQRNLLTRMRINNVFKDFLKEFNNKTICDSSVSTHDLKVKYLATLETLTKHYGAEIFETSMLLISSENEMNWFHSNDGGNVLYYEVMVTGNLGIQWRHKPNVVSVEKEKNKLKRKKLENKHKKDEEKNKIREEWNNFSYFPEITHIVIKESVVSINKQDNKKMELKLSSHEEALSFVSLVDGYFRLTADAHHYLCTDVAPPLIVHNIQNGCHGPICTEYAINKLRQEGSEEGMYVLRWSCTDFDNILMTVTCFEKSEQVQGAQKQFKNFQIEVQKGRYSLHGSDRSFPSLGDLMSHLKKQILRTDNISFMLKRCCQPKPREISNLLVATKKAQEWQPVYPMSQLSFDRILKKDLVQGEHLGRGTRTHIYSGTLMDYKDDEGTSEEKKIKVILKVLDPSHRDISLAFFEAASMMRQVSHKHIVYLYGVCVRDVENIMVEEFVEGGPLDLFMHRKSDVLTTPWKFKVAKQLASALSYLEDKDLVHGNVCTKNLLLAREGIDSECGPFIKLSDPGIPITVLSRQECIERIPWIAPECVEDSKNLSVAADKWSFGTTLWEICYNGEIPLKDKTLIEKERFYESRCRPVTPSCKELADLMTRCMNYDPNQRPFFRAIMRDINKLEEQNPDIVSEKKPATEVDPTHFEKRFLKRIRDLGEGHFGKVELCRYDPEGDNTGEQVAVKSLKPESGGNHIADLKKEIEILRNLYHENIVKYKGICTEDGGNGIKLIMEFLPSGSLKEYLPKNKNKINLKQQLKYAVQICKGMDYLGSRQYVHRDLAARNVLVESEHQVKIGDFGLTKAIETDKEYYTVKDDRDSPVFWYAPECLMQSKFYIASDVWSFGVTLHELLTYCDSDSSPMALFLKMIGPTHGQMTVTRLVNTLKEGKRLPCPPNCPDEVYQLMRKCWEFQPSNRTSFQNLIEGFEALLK
Chain of Mitogen-activated protein kinase 7 (Mus musculus) (Q9WVS8 whole entry): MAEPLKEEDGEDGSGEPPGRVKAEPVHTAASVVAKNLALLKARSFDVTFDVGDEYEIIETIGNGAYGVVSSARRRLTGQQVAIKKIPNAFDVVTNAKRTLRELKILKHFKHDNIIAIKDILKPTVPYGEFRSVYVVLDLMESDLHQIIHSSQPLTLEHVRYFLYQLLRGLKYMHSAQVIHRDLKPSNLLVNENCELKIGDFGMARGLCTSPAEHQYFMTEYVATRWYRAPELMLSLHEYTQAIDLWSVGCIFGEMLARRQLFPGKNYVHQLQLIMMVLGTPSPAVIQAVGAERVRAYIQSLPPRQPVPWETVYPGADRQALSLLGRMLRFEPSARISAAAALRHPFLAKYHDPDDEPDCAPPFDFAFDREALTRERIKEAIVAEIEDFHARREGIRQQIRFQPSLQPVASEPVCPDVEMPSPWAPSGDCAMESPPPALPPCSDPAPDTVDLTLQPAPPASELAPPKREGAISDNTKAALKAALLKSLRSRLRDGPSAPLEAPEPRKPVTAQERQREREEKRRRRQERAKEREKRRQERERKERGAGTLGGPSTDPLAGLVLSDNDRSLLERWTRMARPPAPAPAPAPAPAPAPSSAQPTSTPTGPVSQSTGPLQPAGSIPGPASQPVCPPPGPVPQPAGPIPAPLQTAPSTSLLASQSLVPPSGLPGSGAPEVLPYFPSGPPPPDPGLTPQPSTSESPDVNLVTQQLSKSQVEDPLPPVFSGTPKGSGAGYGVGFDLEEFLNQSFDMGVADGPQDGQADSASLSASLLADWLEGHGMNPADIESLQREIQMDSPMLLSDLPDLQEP
Chain of Serine/threonine-protein kinase Nek7 (Q8TDX7 whole entry): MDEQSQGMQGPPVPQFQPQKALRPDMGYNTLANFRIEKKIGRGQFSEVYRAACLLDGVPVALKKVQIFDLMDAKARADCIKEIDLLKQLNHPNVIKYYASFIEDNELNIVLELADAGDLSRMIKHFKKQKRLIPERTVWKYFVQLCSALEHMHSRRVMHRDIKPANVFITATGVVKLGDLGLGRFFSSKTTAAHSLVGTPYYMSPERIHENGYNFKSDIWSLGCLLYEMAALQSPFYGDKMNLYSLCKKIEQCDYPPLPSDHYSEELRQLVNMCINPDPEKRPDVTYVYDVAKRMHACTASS
Chain of Ribosomal protein S6 kinase alpha-1 (Q15418 whole entry, the tested form may be a part): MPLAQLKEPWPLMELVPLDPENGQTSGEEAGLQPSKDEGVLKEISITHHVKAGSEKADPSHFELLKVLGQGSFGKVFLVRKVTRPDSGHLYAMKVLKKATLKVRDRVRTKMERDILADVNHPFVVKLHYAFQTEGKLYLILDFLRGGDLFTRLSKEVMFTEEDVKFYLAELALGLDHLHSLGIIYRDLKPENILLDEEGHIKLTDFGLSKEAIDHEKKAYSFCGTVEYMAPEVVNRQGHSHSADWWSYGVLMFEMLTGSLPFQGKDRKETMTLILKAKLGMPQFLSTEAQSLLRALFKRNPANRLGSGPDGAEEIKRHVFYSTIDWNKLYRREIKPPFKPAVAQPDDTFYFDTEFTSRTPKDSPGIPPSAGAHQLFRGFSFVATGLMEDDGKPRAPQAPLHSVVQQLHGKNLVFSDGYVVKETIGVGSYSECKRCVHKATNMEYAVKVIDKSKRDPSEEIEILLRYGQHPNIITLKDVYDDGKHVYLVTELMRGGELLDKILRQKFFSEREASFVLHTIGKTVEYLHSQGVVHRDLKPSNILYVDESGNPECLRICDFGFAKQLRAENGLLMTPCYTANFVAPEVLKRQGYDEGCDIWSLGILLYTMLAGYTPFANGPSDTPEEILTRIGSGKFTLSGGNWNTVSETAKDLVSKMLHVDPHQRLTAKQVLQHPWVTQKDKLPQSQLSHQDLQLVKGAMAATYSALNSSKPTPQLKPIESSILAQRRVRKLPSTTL

For `CCOc1cc(N2CCC(O)CC2)ccc1Nc1ncc2c(n1)N(C)c1ccccc1C(=O)N2C`, the inhibition [1] was “inactive”, the inhibition [2] was -4% and the IC50 [3] was greater than 50 µM. The inhibition [4] was 82.2%, the Activity [5] was 28% and the inhibition [6] was -3.8%. The Activity [7] was “Active”, the IC50 [8] was greater than 50 µM and the IC50 [9] was greater than 50 µM. The IC50 [10] was greater than 50 µM and the inhibition [11] was 34.5%.
